Like-named read-outs stand apart in the source and are kept apart here.
Experiments:
RD cell line = experiment: DIMSCAN in vitro cytotoxicity testing, RD; format: cell-based
How it was run: (§1)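 Test compound incubated with cells of a 24-line pediatric cancer panel for 96 h at 0.1 nM to 1 μM, then assessed by DIMSCAN. Relative IC50 (rIC50) derived per line. Panel comparison value is the panel rIC50 divided by the rIC50 of each cell line.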

Rh41 cell line = experiment: DIMSCAN in vitro cytotoxicity testing, Rh41; format: cell-based
How it was run: as §1

Rh18 cell line = experiment: DIMSCAN in vitro cytotoxicity testing, Rh18; format: cell-based
How it was run: as §1

CCRF-CEM cell line = experiment: DIMSCAN in vitro cytotoxicity testing, CCRF-CEM; format: cell-based; details: for IC50: Homo sapiens, CCRF-CEM, 96 h
How it was run: as §1

Karpas-299 cell line = experiment: DIMSCAN in vitro cytotoxicity testing, Karpas-299; format: cell-based
How it was run: as §1

BT-29 rhabdoid xenograft = experiment: PPTP in vivo xenograft testing, BT-29; parameters: species or system mice
TC-71 Ewing xenograft = experiment: PPTP in vivo xenograft testing, TC-71; parameters: species or system mice
[1] = system: Rh30 ALV rhabdomyosarcoma xenograft; experiment: PPTP in vivo xenograft testing, Rh30; parameters: species or system mice
[2] = system: Rh36 EMB rhabdomyosarcoma xenograft; experiment: PPTP in vivo xenograft testing, Rh36; parameters: species or system mice
[3] = system: BT-50 medulloblastoma xenograft; experiment: PPTP in vivo xenograft testing, BT-50; parameters: species or system mice
[4] = system: NB-EBc1 neuroblastoma xenograft; experiment: PPTP in vivo xenograft testing, NB-EBc1; parameters: species or system mice
[5] = system: CHLA-79 neuroblastoma xenograft; experiment: PPTP in vivo xenograft testing, CHLA-79; parameters: species or system mice
[6] = system: OS-2 osteosarcoma xenograft; experiment: PPTP in vivo xenograft testing, OS-2; parameters: species or system mice
[7] = system: OS-9 osteosarcoma xenograft; experiment: PPTP in vivo xenograft testing, OS-9; parameters: species or system mice
[8] = system: OS-31 osteosarcoma xenograft; experiment: PPTP in vivo xenograft testing, OS-31; parameters: species or system mice
[9] = system: ALL-17 ALL B-precursor xenograft; experiment: PPTP in vivo xenograft testing, ALL-17; parameters: species or system mice
[10] = system: ALL-19 ALL B-precursor xenograft; experiment: PPTP in vivo xenograft testing, ALL-19; parameters: species or system mice
[11] = system: PPTP solid tumor xenografts; experiment: PPTP in vivo testing, solid tumor xenograft panels summary; parameters: species or system mice
[12] = Tolerability in xenograft-bearing mice; format: in vivo
[13] = cited from earlier work
[14] = Eribulin pharmacokinetics in SCID mice
[15] = 1 mg/kg IP Q4Dx3 repeated at Day 21
[16] = NB-EBc1, 1 mg/kg IP Q4Dx3 repeated at Day 21
[17] = 1.5 mg/kg IP Q4Dx3 repeated at Day 21

## C=C1C[C@@H]2CC[C@@]34C[C@H]5O[C@H]6[C@@H](O3)[C@H]3O[C@H](CC[C@@H]3O[C@H]6[C@H]5O4)CC(=O)C[C@@H]3[C@@H](OC)[C@@H](C[C@H](O)CN)O[C@H]3C[C@H]3O[C@@H](CC[C@@H]1O2)C[C@@H](C)C3=C [Eribulin]
RD cell line
  Panel rIC50/Line rIC50: 1.92
  Relative in/out%: −18%
  Ymin % (observed): 4.49%
RD cell line; Homo sapiens, 96 h, read-out: rIC50
  IC50: 0.14 nM
Rh41 cell line; Homo sapiens, Rh41, 96 h, read-out: rIC50
  IC50: 0.14 nM
Rh41 cell line; Rh41
  Panel rIC50/Line rIC50: 2.00
  Relative in/out%: −70%
  Ymin % (observed): 6.63%
Rh18 cell line; Homo sapiens, Rh18, 96 h, read-out: rIC50
  IC50: 0.83 nM
Rh18 cell line; Rh18
  Panel rIC50/Line rIC50: 0.33
  Relative in/out%: −53%
  Ymin % (observed): 20.92%
CCRF-CEM cell line; CCRF-CEM (1)
  Panel rIC50/Line rIC50: 0.17
  Relative in/out%: −100%
  Ymin % (observed): 0.01%
CCRF-CEM cell line; CCRF-CEM (2)
  Panel rIC50/Line rIC50: 0.14
  Relative in/out%: −100%
  Ymin % (observed): 0.02%
CCRF-CEM cell line; read-out: rIC50, CCRF-CEM (1) ALL
  IC50: 1.62 nM
CCRF-CEM cell line; read-out: rIC50, CCRF-CEM (2) ALL
  IC50: 1.88 nM
Karpas-299 cell line; Homo sapiens, KARPAS-299, 96 h, read-out: rIC50
  IC50: < 0.1 nM
Karpas-299 cell line; Karpas-299
  Panel rIC50/Line rIC50: >2.74
  Relative in/out%: −100%
  Ymin % (observed): 0.03%
BT-29 rhabdoid xenograft; 1 mg/kg IP
  Response activity: Int (intermediate activity by a score of ≥2 but <6)
  T/C volume activity: Low (Low activity = T/C >0.45)
BT-29 rhabdoid xenograft; [15]
  EFS T/C: >1.6
  Median final RTV (CD45%): >4
BT-29 rhabdoid xenograft; 1 mg/kg IP, Day 21 or earlier
  Tumor volume T/C: 0.65
TC-71 Ewing xenograft; 1 mg/kg IP
  Response activity: High (A high level of activity is indicated by a score of 6 or more)
  T/C volume activity: Int (Intermediate activity = T/C ≤0.45 but >0.15)
TC-71 Ewing xenograft; [15]
  EFS T/C: >1.5
  Median final RTV (CD45%): 2.3
TC-71 Ewing xenograft; 1 mg/kg IP, Day 21 or earlier
  Tumor volume T/C: 0.19
[1]; 1 mg/kg IP
  EFS activity: High (High activity requires: (a) an EFS T/C >2; (b) a significant difference in EFS distributions, and (c) a net reduction in median tumor volume for animals in the treated group at the end of treatment as compared to at treatment initiation)
  Response activity: High (A high level of activity is indicated by a score of 6 or more)
  T/C volume activity: High (High activity = T/C ≤0.15)
[1]; [15]
  EFS T/C: >3.8
  Median final RTV (CD45%): 0.0
[1]; 1 mg/kg IP, Day 21 or earlier
  Tumor volume T/C: 0.06
[2]; 1 mg/kg IP
  EFS activity: High (High activity requires: (a) an EFS T/C >2; (b) a significant difference in EFS distributions, and (c) a net reduction in median tumor volume for animals in the treated group at the end of treatment as compared to at treatment initiation)
  Response activity: High (A high level of activity is indicated by a score of 6 or more)
  T/C volume activity: High (High activity = T/C ≤0.15)
[2]; [15]
  EFS T/C: >6.3
  Median final RTV (CD45%): 0.0
[2]; 1 mg/kg IP, Day 21 or earlier
  Tumor volume T/C: 0.10
[3]; 1 mg/kg IP
  Response activity: Low (low activity by a score of <2)
  T/C volume activity: Low (Low activity = T/C >0.45)
[3]; [15]
  EFS T/C: >1.1
  Median final RTV (CD45%): >4
[3]; 1 mg/kg IP, Day 21 or earlier
  Tumor volume T/C: 0.78
[4]; NB-EBc1, 1 mg/kg IP
  EFS activity: Low (Low activity = EFS T/C <2)
  Response activity: Low (low activity by a score of <2)
  T/C volume activity: Low (Low activity = T/C >0.45)
[4]; [16]
  EFS T/C: 1.1
  Median final RTV (CD45%): >4
  Time to event: 4.5
[4]; NB-EBc1, 1 mg/kg IP, Day 21 or earlier
  Tumor volume T/C: 0.82
[4]; NB-EBc1 neuroblastoma xenograft
  objective response: not responsive
[5]; 1 mg/kg IP
  EFS activity: Low (Low activity = EFS T/C <2)
  Response activity: Int (intermediate activity by a score of ≥2 but <6)
  T/C volume activity: Low (Low activity = T/C >0.45)
[5]; [15]
  EFS T/C: 1.9
  Median final RTV (CD45%): >4
  Time to event: 13.0
[5]; 1 mg/kg IP, Day 21 or earlier
  Tumor volume T/C: 0.71
[6]; 1 mg/kg IP
  EFS activity: High (High activity requires: (a) an EFS T/C >2; (b) a significant difference in EFS distributions, and (c) a net reduction in median tumor volume for animals in the treated group at the end of treatment as compared to at treatment initiation)
  Response activity: Int (intermediate activity by a score of ≥2 but <6)
  T/C volume activity: Int (Intermediate activity = T/C ≤0.45 but >0.15)
[6]; [15]
  EFS T/C: >2.5
  Median final RTV (CD45%): 0.8
[6]; 1 mg/kg IP, Day 21 or earlier
  Tumor volume T/C: 0.21
[7]; 1 mg/kg IP
  EFS activity: Low (Low activity = EFS T/C <2)
  Response activity: Low (low activity by a score of <2)
  T/C volume activity: Low (Low activity = T/C >0.45)
[7]; [15]
  EFS T/C: 1.4
  Median final RTV (CD45%): >4
  Time to event: 26.3
[7]; 1 mg/kg IP, Day 21 or earlier
  Tumor volume T/C: 0.61
[8]; 1 mg/kg IP
  EFS activity: Int (Intermediate activity = criteria (a) and (b) above, but not having a net reduction in median tumor volume for treated animals at the end of the study)
  Response activity: Int (intermediate activity by a score of ≥2 but <6)
  T/C volume activity: Int (Intermediate activity = T/C ≤0.45 but >0.15)
[8]; [15]
  EFS T/C: >2.6
  Median final RTV (CD45%): 1.8
[8]; 1 mg/kg IP, Day 21 or earlier
  Tumor volume T/C: 0.27
[9]; 1.5 mg/kg IP
  EFS activity: High (High activity requires: (a) an EFS T/C >2; (b) a significant difference in EFS distributions, and (c) a net reduction in median tumor volume for animals in the treated group at the end of treatment as compared to at treatment initiation)
  Response activity: High (A high level of activity is indicated by a score of 6 or more)
[9]; [17]
  EFS T/C: >5.3
[9]; CD45%, 1.5 mg/kg IP
  Median final RTV (CD45%): 0.0%
[10]; 1.5 mg/kg IP
  EFS activity: High (High activity requires: (a) an EFS T/C >2; (b) a significant difference in EFS distributions, and (c) a net reduction in median tumor volume for animals in the treated group at the end of treatment as compared to at treatment initiation)
  Response activity: High (A high level of activity is indicated by a score of 6 or more)
[10]; [17]
  EFS T/C: >8.4
[10]; CD45%, 1.5 mg/kg IP
  Median final RTV (CD45%): 0.0%
[11]; Ewing sarcoma xenografts
  xenografts with CR or maintained CR: four of five
[11]; Ewing sarcoma xenografts, listed as eribulin
  xenografts with CR or maintained CR: 4 of 5
[11]; evaluable Ewing sarcoma xenografts
  xenografts with high EFS T/C activity: three of four
[11]; evaluable osteosarcoma xenografts
  xenografts with high EFS T/C activity: three of five
[11]; evaluable solid tumor xenografts, 1 mg/kg
  xenografts with significant difference in EFS distribution compared to control: 29 of 35
[11]; glioblastoma xenografts
  xenografts with CR or maintained CR: two of four
  xenografts with high EFS T/C activity: two of four
[11]; osteosarcoma xenografts
  xenografts with CR or maintained CR: three of six
  xenografts with high activity: three
[11]; rhabdomyosarcoma xenografts
  xenografts with CR or maintained CR: six of seven
  xenografts with MCR: 6 of 7
  xenografts with high EFS T/C activity: six of seven
[11]; solid tumor models
  lines with high EFS T/C activity: 17
  lines with intermediate EFS T/C activity: seven
[11]; solid tumor xenografts, 1 mg/kg
  xenografts with objective response: 18 of 35
[12]; 6 of 409 treated mice, control 1 of 401
  toxicity rate in the treated groups: 1.5%
[12]; NOD-SCID, mouse, in vivo, ip
  MTD at 6 weeks: 1.5 mg/kg
[13]; humans, 1.4 mg/m^2 dose
  systemic exposure (AUC): approximately 790 ng hour/ml
[13]; patients
  serum half-life: 37.8 h
[14]; 1 mg/kg dose, SCID mice
  AUC (area under the plasma drug concentration-time curve): 658 ng·h/mL
[14]; preclinical setting, three doses of 1 mg/kg per course
  AUC per course of treatment: 1,974 ng hour/ml

Source: article PMC4263960 (Pediatric blood & cancer, 2013)
